From ChEMBL document CHEMBL4406810, “Modifications on the Amino-3,5-dicyanopyridine Core To Obtain Multifaceted Adenosine Receptor Ligands with Antineuropathic Activity” (J Med Chem, 2019)
Active and inactive are the calls of the source.

Legend:
Mus musculus [1] = test: (§1) Antinociceptive activity in CD-1 albino mouse model of oxaliplatin-induced neuropathic pain assessed as increase in licking latency at 0.3 mg/kg, po treated on day 15 post oxaliplatin treatment and measured at 15 to 60 mins post dose in presence of alpha7 nAChR antagonist methyllycaconitine by cold plate test; assay type: functional, organism-based
Outline: (§2)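 Oxaliplatin neuropathy in male CD-1 mice (2.4 mg/kg i.p., 10 injections, days 1-14). Day 15: mecamylamine 2 mg/kg i.p. or methyllycaconitine 6 mg/kg i.p. given 15 min before the oral dose. Cold plate (4 °C) licking/lifting latency with 60 s cut-off, measured over time after dosing. 10 mice/group, two sets.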

Adenosine receptor A2a [2] = biological target: T1, Adenosine receptor A2a (Homo sapiens, UniProt P29274); test: Displacement of [3H]ZM241385 from human A2AR expressed in CHO cell membranes measured after 60 mins by scintillation counting method
Outline: (§3)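 Nonspecific binding defined with 1 µM ZM241385. Filtered on GF/B, scintillation counted. Ki by Cheng–Prusoff. Percent inhibition at 1 µM. Four experiments in triplicate.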

[3] = Half life in Sprague-Dawley rat plasma at 1 uM by LC-MS/MS analysis; assay type: ADME, cell-free
Outline: (§4)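 Analyte spiked at 1 µM into human plasma or heparinized Sprague-Dawley male rat plasma (or PBS). Incubated at 37°C for 0, 30, 60, 120 min in triplicate. Internal standard added, centrifuged, dried, reconstituted. Quantified by LC-MS/MS (ESI negative, MRM) against a 0–1 µM calibration. Half-life from concentration-time profile.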

[4] = biological target: T2, Adenosine receptor A2b (Homo sapiens) (UniProt P29275); test: Antagonist activity at human A2BR expressed in CHO cells assessed as inhibition of NECA-stimulated cAMP production at 1 uM by alphascreen assay relative to control; assay type: functional, cell-based
T2 sequence (whole entry): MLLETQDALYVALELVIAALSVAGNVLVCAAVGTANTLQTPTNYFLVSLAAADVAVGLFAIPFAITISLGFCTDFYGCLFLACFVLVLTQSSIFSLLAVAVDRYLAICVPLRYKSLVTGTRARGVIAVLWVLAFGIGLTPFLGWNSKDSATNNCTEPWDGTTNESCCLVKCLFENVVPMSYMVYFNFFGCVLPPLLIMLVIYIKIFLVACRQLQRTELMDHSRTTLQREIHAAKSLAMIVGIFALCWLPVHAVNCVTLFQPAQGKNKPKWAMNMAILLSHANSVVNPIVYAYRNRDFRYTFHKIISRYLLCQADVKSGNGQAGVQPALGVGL
Outline: (§5)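 Compounds added at 1 nM to 1 µM final, with percent inhibition read at 1 µM. AlphaScreen cAMP read-out. IC50 by sigmoid non-linear regression. Four independent experiments in triplicate.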

[5] = Half life in human plasma at 1 uM by LC-MS/MS analysis; assay type: ADME, cell-free; outline: as §4
Adenosine receptor A1 [6] = biological target: T3, Adenosine receptor A1 (Homo sapiens, UniProt P30542); test: Inverse agonist activity at human A1AR expressed in CHO cells assessed as increase in forskolin-stimulated cAMP production by alphascreen assay; assay type: functional, cell-based
T3 sequence (P30542 whole entry): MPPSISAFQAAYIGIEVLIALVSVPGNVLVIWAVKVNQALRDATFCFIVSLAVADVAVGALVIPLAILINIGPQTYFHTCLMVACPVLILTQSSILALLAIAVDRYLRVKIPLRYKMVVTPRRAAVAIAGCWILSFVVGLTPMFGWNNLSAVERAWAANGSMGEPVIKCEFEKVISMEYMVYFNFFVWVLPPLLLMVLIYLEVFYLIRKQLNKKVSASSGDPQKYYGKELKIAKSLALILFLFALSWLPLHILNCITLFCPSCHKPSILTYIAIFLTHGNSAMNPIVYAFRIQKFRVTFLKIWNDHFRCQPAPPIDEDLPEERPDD
Outline: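 Compounds at 1 nM to 1 µM. cAMP rise measured by AlphaScreen. EC50 from sigmoid fit. Four independent experiments in triplicate.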

[7] = biological target: T4, Adenosine receptor A3 (Homo sapiens) (UniProt P0DMS8); test: Displacement of [125I]ABMECA from human A3R expressed in CHO cell membranes at 1 uM measured after 120 mins by scintillation counting method relative to control
T4 sequence (whole entry): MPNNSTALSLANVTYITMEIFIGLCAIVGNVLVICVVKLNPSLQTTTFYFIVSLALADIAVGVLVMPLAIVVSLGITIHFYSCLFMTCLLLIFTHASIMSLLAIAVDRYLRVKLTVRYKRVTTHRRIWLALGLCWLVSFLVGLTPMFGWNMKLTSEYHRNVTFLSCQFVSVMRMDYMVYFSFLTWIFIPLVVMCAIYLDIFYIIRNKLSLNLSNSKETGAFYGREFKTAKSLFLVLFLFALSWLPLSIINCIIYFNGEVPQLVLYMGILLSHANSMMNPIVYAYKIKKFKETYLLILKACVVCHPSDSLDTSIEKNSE
Outline: (§6)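 Nonspecific binding with 1 µM AB-MECA. GF/B filtration and counting. Ki via Cheng–Prusoff. Percent inhibition at 1 µM. Four experiments in triplicate.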

[8] = biological target: T2, Adenosine receptor A2b (Homo sapiens); test: Agonist activity at human A2B expressed in CHO cells assessed as stimulation of cAMP production at 1 uM by alphascreen assay relative to NECA; assay type: functional, cell-based
Outline: (§7)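 Compounds tested alone at final 1 nM to 1 µM. cAMP measured by AlphaScreen. Efficacy taken at 1 µM relative to NECA 1 µM (=100%). Four independent experiments in triplicate.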

Mus musculus [9] = test: as §1, with “nonspecific” for “alpha7”, “mecamylamine” for “methyllycaconitine”; assay type: functional, organism-based; outline: as §2
CHO = test: Effect on cAMP level in wild-type CHO cells at 0.001 to 1 uM by alphascreen assay; assay type: functional, cell-based; settings: Cricetulus griseus
Outline: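 Compounds at 1 nM to 1 µM final concentrations. cAMP quantified with AlphaScreen kit. Four independent experiments, each in triplicate.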

Mus musculus [10] = test: Antinociceptive activity in CD-1 albino mouse model of oxaliplatin-induced neuropathic pain assessed as increase in licking latency at 0.1 to 0.3 mg/kg, po treated on day 15 post oxaliplatin treatment and measured at 15 to 45 mins post dose by cold plate test; assay type: functional, organism-based
Outline: (§8)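 Male CD-1 mice (22–25 g) given oxaliplatin 2.4 mg/kg i.p. in 5% glucose on days 1-2, 5-9 and 12-14. On day 15, single oral dose (test compounds in 1% CMC). Cold plate at 4 °C, latency to paw licking or lifting, 60 s cut-off, read 15–60 min post dose. 10 mice/group in two sets. ANOVA with Bonferroni.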

Adenosine receptor A2b [11] = biological target: T5, Adenosine receptor A2b (Homo sapiens, UniProt P29275); test: Agonist activity at human A2B expressed in CHO cells assessed as stimulation of cAMP production by alphascreen assay; assay type: functional, cell-based; outline: as §7
T5 sequence (P29275 whole entry): T2 sequence (whole entry)

Adenosine receptor A2a [12] = biological target: T1, Adenosine receptor A2a; test: Antagonist activity at human A2AR expressed in CHO cells assessed as inhibition of CGS21680-stimulated cAMP production by alphascreen assay; assay type: functional, cell-based
[13] = biological target: T6, Adenosine receptor A1 (Homo sapiens) (UniProt P30542); test: Inverse agonist activity at human A1AR expressed in CHO cells assessed as increase in forskolin-stimulated cAMP production by alphascreen assay relative to DPCPX; assay type: functional, cell-based
T6 sequence (whole entry): T3 sequence (P30542 whole entry)
Outline: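 Compounds at 1 nM to 1 µM. cAMP rise measured by AlphaScreen. EC50 from sigmoid fit. […] Four independent experiments in triplicate.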

Adenosine receptor A1 [14] = biological target: T3, Adenosine receptor A1; test: Displacement of [3H]DPCPX from human A1AR expressed in CHO cell membranes measured after 90 mins by scintillation counting method
Outline: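 Nonspecific binding with 1 µM DPCPX. GF/B filtration and scintillation counting. Ki by Cheng–Prusoff. Inhibition % at 1 µM. Four experiments in triplicate.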

Mus musculus [15] = test: Antinociceptive activity in CD-1 albino mouse model of oxaliplatin-induced neuropathic pain assessed as increase in licking latency at 0.1 to 0.3 mg/kg, po treated on day 15 post oxaliplatin treatment and measured at 30 to 60 mins post dose by cold plate test; assay type: functional, organism-based; outline: as §8
Adenosine receptor A3 = biological target: T7, Adenosine receptor A3 (Homo sapiens, UniProt P0DMS8); test: Displacement of [125I]ABMECA from human A3R expressed in CHO cell membranes measured after 120 mins by scintillation counting method; outline: as §6
T7 sequence (P0DMS8 whole entry): T4 sequence (whole entry)

Adenosine receptor A1 [16] = biological target: T3, Adenosine receptor A1; test: Antagonist activity at human A1AR expressed in CHO cells assessed as suppression of CCPA-induced inhibition of forskolin-stimulated cAMP production by alphascreen assay; assay type: functional, cell-based
Outline: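 hA1 CHO cells in HBSS with HEPES, Ro 20-1724 (phosphodiesterase inhibitor), BSA and adenosine deaminase. Forskolin 5 µM with CCPA 1 nM. […] AlphaScreen detection. IC50 and Emax by sigmoid fit. Four independent experiments in triplicate.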

Mus musculus [17] = test: Antinociceptive activity in CD-1 albino mouse model of oxaliplatin-induced neuropathic pain assessed as increase in licking latency at 1 mg/kg, po treated on day 15 post oxaliplatin treatment and measured at 15 to 60 mins post dose by cold plate test; assay type: functional, organism-based; outline: as §8
Adenosine receptor A2b [18] = biological target: T5, Adenosine receptor A2b; test: Antagonist activity at human A2BR expressed in CHO cells assessed as inhibition of NECA-stimulated cAMP production by alphascreen assay; assay type: functional, cell-based; outline: as §5
Mus musculus [19] = test: Antinociceptive activity in CD-1 albino mouse model of oxaliplatin-induced neuropathic pain assessed as increase in licking latency at 0.3 mg/kg, po treated on day 15 post oxaliplatin treatment and measured at 15 to 60 mins post dose by cold plate test; assay type: functional, organism-based; outline: as §8
Adenosine receptor A2a [20] = biological target: T1, Adenosine receptor A2a; test: Displacement of [3H]ZM241385 from human A2AR expressed in CHO cell membranes at 1 uM measured after 60 mins by scintillation counting method relative to control; outline: as §3
Mus musculus [21] = test: (§9) Antinociceptive activity in CD-1 albino mouse model of oxaliplatin-induced neuropathic pain assessed as increase in licking latency at 10 mg/kg, po treated on day 15 post oxaliplatin treatment and measured at 15 to 60 mins post dose by cold plate test; assay type: functional, organism-based; outline: as §8
Mus musculus [22] = test: as §9, with “dose in presence of nonspecific nAChR antagonist mecamylamine” for “dose”; assay type: functional, organism-based; outline: as §2
Mus musculus [23] = test: Antinociceptive activity in CD-1 albino mouse model of oxaliplatin-induced neuropathic pain assessed as increase in licking latency at 0.01 to 0.3 mg/kg, po treated on day 15 post oxaliplatin treatment and measured at 15 to 45 mins post dose by cold plate test; assay type: functional, organism-based; outline: as §8

T1 sequence (P29274 whole entry): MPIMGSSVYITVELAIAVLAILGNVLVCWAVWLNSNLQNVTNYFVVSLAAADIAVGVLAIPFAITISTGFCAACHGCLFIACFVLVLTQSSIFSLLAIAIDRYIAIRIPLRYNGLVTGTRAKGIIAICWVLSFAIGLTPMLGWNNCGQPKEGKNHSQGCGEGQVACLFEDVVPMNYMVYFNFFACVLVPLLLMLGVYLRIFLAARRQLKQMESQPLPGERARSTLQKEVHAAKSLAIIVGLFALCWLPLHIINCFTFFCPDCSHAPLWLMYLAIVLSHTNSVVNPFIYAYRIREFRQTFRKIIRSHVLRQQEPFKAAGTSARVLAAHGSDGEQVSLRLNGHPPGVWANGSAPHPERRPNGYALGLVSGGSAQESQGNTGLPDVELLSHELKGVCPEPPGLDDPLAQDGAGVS

Row | Compound | Ki (Adenosine receptor A2a [2]) [nM] | EC50 (Adenosine receptor A1 [6]) [nM] | inhibition [7] [%] | Efficacy [8] [%] | Activity (CHO) | EC50 (Adenosine receptor A2b [11]) [nM] | IC50 (Adenosine receptor A2a [12]) [nM] | Emax [13] [%] | Ki (Adenosine receptor A1 [14]) [nM] | further results
1 | COC(=O)c1cccc(CSc2nc(N)c(C#N)c(-c3ccco3)c2C#N)c1 | 68 | 1.43 | 26 | 7 | inactive | > 1000 | 313 | 35 | 7.22 | Activity (Mus musculus [1]): inactive; half-life at 1 µM [3]: ≥ 4 h; inhibition [4]: 25%; half-life at 1 µM [5]: ≥ 4 h; Activity (Mus musculus [9]): inactive; Activity (Mus musculus [10]): Active
2 | CCOC(=O)[C@H](CCc1ccccc1)N[C@@H](C)C(=O)N1CCC[C@H]1C(=O)O |  |  |  |  |  |  |  |  |  | half-life at 1 µM [3]: 0.367 h
3 | CCOC(=O)C(C)c1cccc(C(=O)c2ccccc2)c1 (stereo not drawn) |  |  |  |  |  |  |  |  |  | half-life at 1 µM [5]: 1.67 h
4 | N#Cc1c(N)nc(SCc2cccc(C(=O)O)c2)c(C#N)c1-c1ccco1 | 581 | 8.92 |  | 1 | inactive | > 1000 |  | 45 | 4.12 | Activity (Mus musculus [15]): Active; inhibition [4]: 12%; Ki (Adenosine receptor A3): 611 nM
5 | N#Cc1c(NCc2ccccc2)nc(SCCO)c(C#N)c1-c1ccco1 | 461 |  | 14 | 3 | inactive | > 1000 |  |  | 65 | IC50 (Adenosine receptor A1 [16]): 76 nM
6 | N#Cc1c(N)nc(SCc2cccc(C(N)=O)c2)c(C#N)c1-c1ccco1 | 67 | 2.84 |  | 6 | inactive | > 1000 | 58 | 31 | 1.32 | Ki (Adenosine receptor A3): 326 nM; Activity (Mus musculus [17]): Active; IC50 (Adenosine receptor A2b [18]): 13 nM; Activity (Mus musculus [19]): inactive
7 | N#Cc1c(NC2CC2)nc(SCCO)c(C#N)c1-c1ccco1 |  |  | 30 | 4 | inactive | > 1000 |  |  | 89 | IC50 (Adenosine receptor A1 [16]): 118 nM; inhibition (Adenosine receptor A2a [20]): 30%
8 | Cn1c(=O)c2c(ncn2C)n(C)c1=O |  |  |  |  |  |  |  |  |  | Activity (Mus musculus [21]): Active; Activity (Mus musculus [22]): inactive
9 | N#Cc1c(N)nc(SCc2cccc(CO)c2)c(C#N)c1-c1ccco1 | 31 | 4.97 | 25 | 4 | inactive | > 1000 | 22 | 98 | 0.98 | Activity (Mus musculus [1]): inactive; Activity (Mus musculus [9]): inactive; IC50 (Adenosine receptor A2b [18]): 152 nM; Activity (Mus musculus [23]): Active
